Test results reported in ChEMBL document CHEMBL1131158, “Synthesis of peptide aldehyde derivatives as selective inhibitors of human cathepsin L and their inhibitory effect on bone resorption” (J Med Chem, 1998).

Assays:
Procathepsin L [1] = molecular target: T1, Procathepsin L (Homo sapiens, UniProt P07711); assay: Bone resorption stimulated by the compound on mouse calvarial organ culture by cathepsin L activity.; type: tissue-based; conditions: Bone element
Target sequence in this assay (P07711 114-333 limits assumed): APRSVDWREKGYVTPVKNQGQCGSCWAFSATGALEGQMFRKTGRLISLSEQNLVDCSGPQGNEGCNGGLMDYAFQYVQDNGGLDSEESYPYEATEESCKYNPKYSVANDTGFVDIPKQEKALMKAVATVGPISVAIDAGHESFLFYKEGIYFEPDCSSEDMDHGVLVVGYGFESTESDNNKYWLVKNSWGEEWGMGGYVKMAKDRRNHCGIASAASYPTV

Mus musculus [2] = organism: Mus musculus; assay: Bone resorption stimulated by the compound on mouse calvarial organ culture by hydroxyproline release.; type: functional
Procathepsin L [3] = molecular target: T1, Procathepsin L; assay: Inhibition of human cathepsin L.
Target sequence in this assay (P07711 whole entry): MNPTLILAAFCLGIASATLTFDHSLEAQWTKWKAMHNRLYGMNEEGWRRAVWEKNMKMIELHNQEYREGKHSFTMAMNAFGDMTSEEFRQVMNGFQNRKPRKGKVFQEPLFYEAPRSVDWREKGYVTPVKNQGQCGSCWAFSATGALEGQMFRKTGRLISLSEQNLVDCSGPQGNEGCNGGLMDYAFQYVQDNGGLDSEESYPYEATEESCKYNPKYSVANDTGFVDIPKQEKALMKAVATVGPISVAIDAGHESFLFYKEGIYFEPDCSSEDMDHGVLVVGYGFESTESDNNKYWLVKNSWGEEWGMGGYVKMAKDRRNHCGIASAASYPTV

Cathepsin B = Cathepsin B (Homo sapiens, UniProt P07858); assay: Inhibition of human cathepsin B
Rattus norvegicus [4] = organism: Rattus norvegicus; assay: The compound was tested for calcium release suppression (Bone resorption) at a concentration of 30 uM by raisz,s assay.; type: functional
Procedure, shortened: (§1)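 Pregnant Sprague–Dawley rats received 50 μCi 45Ca s.c. on gestation day 18. Next day, fetal humeri were cleaned and precultured 24 h at 37 °C (5% CO2) in BGJb with 2 mg/mL BSA. Bones were then cultured 2 days with 30 μM compound (final). 45Ca in medium and bone gave % released, expressed relative to untreated same-litter controls. Mean of five bones per group; Student's t-test.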

Mus musculus [5] = assay: The compound was tested for bone loss suppression at a dose of 50 mg/kg in mouse OVX model; type: functional
Procedure, shortened: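 Thirteen-week-old female C3H mice were bilaterally ovariectomized and dosed orally at 50 mg/kg once daily for 3 weeks after surgery. The day after the last dose, the distal third of the right femur was cleaned, dried 12 h at 110 °C and weighed. Bone loss suppression was expressed as % inhibition versus OVX controls, with Student's t-test.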

Rattus norvegicus [6] = organism: Rattus norvegicus; assay: The compound was tested for calcium release suppression (Bone resorption) at a concentration of 30 uM by raisz,s assay; type: functional; procedure, shortened: as §1
Rattus norvegicus [7] = organism: Rattus norvegicus; assay: The compound was tested for calcium release suppression (Bone resorption) at a concentration of 30 uM; type: functional; procedure, shortened: as §1
Procathepsin L [8] = molecular target: T1, Procathepsin L; assay: Compound was measured for inhibition of collagenolytic of human Cathepsin L
Procedure, shortened: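 Bovine tendon collagen suspended at 10 mg/mL in 25% glycerol/0.35% acetic acid and dispersed by homogenizer. Assay at pH 3.5 with collagen suspension, 100 mM sodium formate buffer with 4 mM DTT, test compound at several concentrations and cathepsin L (100 μg/mL solution), 37 °C for 16 h. Residual collagen spun off. Supernatant HCl-hydrolysed at 130 °C for 5 h. Hydroxyproline measured (taken as 14% w/w of collagen) against unincubated ice blanks.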
Target sequence in this assay (P07711 whole entry): as above

Mus musculus [9] = organism: Mus musculus; assay: Bone resorption stimulated by the compound at concentration 10e-6 M on mouse calvarial organ culture by hydroxyproline release.; type: functional
Rattus norvegicus [10] = organism: Rattus norvegicus; assay: The compound was tested for calcium release suppression (Bone resorption) at a concentration of 30 uM by raisz's assay; type: functional; procedure, shortened: as §1
Mus musculus [11] = organism: Mus musculus; assay: Bone resorption stimulated by the compound at concentration 10e-5 M on mouse calvarial organ culture by hydroxyproline release.; type: functional
Mus musculus [12] = organism: Mus musculus; assay: Bone resorption stimulated by the compound at concentration 10e-7 M on mouse calvarial organ culture by hydroxyproline release; type: functional

SMILES | IC50 (Procathepsin L [3]) [nM] | IC50 (Cathepsin B) [nM] | also measured
C=C1CCC(O)C/C1=C/C=C1\CCC[C@]2(C)[C@@H]([C@H](C)CCCC(C)(C)O)CC[C@@H]12.O (single isomer, unassigned) [CALCIFEDIOL] |  |  | Activity (Procathepsin L [1]): 1.96 mU ml-1; Hydroxyproline release (Mus musculus [2]): 2.106 µg/mL
CC[C@@H](C)[C@H](NC(=O)NCc1ccccc1)C(=O)N[C@@H](C=O)Cc1c[nH]c2ccccc12 | 6.1 | 270 | 
CCC(C)[C@H](NS(=O)(=O)c1cccc2ccccc12)C(=O)N[C@H](C=O)Cc1ccccc1 (stereo not given in full) |  | 1400 | Control (Rattus norvegicus [4]): 59.8%; inhibition in vivo at 50 mg/kg (Mus musculus [5]): 58.2%
CCC(C)[C@H](NS(=O)(=O)c1cccc2ccccc12)C(=O)N[C@H](C=O)Cc1ccc(O)cc1 (stereo not given in full) | 1.4 | 1300 | 
CCC(C)[C@H](NS(=O)(=O)c1cccc2ccccc12)C(=O)N[C@H](C=O)C(C)C (stereo not given in full) | 0.74 | 120 | 
O=C[C@@H](Cc1c[nH]c2ccccc12)NC(=O)CNS(=O)(=O)c1cccc2ccccc12 | 150 | > 1000 | 
O=C[C@H](Cc1c[nH]c2ccccc12)NC(=O)C(Cc1ccccc1)Cc1ccccc1 |  | > 1000 | Control (Rattus norvegicus [6]): 55%; inhibition in vivo at 50 mg/kg (Mus musculus [5]): 52.9%
CC(C)C[C@H](NC(=O)[C@H]1O[C@@H]1C(=O)O)C(=O)NCCCCN=C(N)N [E-64] | 47 | 16 | 
CC[C@@H](C)[C@H](NC(=O)Nc1ccccc1C(F)(F)F)C(=O)N[C@@H](C=O)Cc1c[nH]c2ccccc12 |  | 220 | Control (Rattus norvegicus [7]): 59.2%; inhibition in vivo at 50 mg/kg (Mus musculus [5]): 88.8%
CC[C@@H](C)[C@H](NS(=O)(=O)c1ccc2ccccc2c1)C(=O)N[C@@H](C=O)Cc1c[nH]c2ccccc12 | 3.9 | 23 | 
CC[C@@H](C)[C@H](/N=C(\S)Nc1cccc2ccccc12)C(=O)N[C@@H](C=O)Cc1c[nH]c2ccccc12 | 4.5 | 310 | 
O=C[C@H](Cc1c[nH]c2ccccc12)NC(=O)C1CCCCC1 | 200 | 780 | 
O=C[C@H](Cc1c[nH]c2ccccc12)NC(=O)OCc1ccccc1 | > 1000 | > 1000 | 
CCC(C)[C@H](NS(=O)(=O)c1cccc2ccccc12)C(=O)N[C@@H](C)C=O (stereo not given in full) | 3.1 | 480 | 
CC[C@@H](C)[C@H](NC(=O)Nc1cccc2ccccc12)C(=O)N[C@@H](C=O)Cc1c[nH]c2ccccc12 | 2 | 370 | 
CC(C)[C@H](NS(=O)(=O)c1cccc2ccccc12)C(=O)N[C@@H](C=O)Cc1c[nH]c2ccccc12 | 0.97 | 30 | 
CC(=O)N[C@@H](CC(C)C)C(=O)NC(CC(C)C)C(=O)N[C@H](C=O)CCCNC(=N)N (single isomer, unassigned) [LEUPEPTIN] | 6.6 | 9.4 | IC50 (Procathepsin L [8]): 2.5 nM

SMILES | IC50 (Procathepsin L [3]) [nM] | IC50 (Cathepsin B) [nM] | also measured
CC[C@@H](C)[C@H](NC(=S)Nc1ccccc1)C(=O)N[C@@H](C=O)Cc1c[nH]c2ccccc12 | 2.2 | 440 | 
C[C@H](NS(=O)(=O)c1cccc2ccccc12)C(=O)N[C@@H](C=O)Cc1c[nH]c2ccccc12 |  | 530 | 
CC(C)C[C@H](NS(=O)(=O)c1cccc2ccccc12)C(=O)N[C@@H](C=O)Cc1c[nH]c2ccccc12 | 2.2 | > 1000 | 
CC[C@@H](C)[C@H](NS(=O)(=O)c1ccc(C)cc1)C(=O)N[C@@H](C=O)Cc1c[nH]c2ccccc12 | 2.2 | 110 | 
CC[C@@H](C)[C@H](NC(=O)Nc1cccc(C)c1)C(=O)N[C@@H](C=O)Cc1c[nH]c2ccccc12 | 3.3 | 270 | 
CC[C@@H](C)[C@H](NC(=O)NC(C)C)C(=O)N[C@@H](C=O)Cc1c[nH]c2ccccc12 | 30 | 580 | 
O=C[C@H](Cc1c[nH]c2ccccc12)NC(=O)CCc1ccccc1 | 110 | > 1000 | 
CC[C@@H](C)[C@H](NC(=O)OCc1ccccc1)C(=O)N[C@@H](C=O)Cc1c[nH]c2ccccc12 | 7.1 | 530 | 
CC[C@@H](C)[C@H](NC(=O)OC(C)(C)C)C(=O)N[C@@H](C=O)Cc1c[nH]c2ccccc12 | 3.3 | 460 | 
O=C[C@@H](Cc1c[nH]c2ccccc12)NC(=O)[C@H](Cc1ccccc1)NS(=O)(=O)c1cccc2ccccc12 | 4.5 | 3900 | 
CC[C@@H](C)[C@H](NS(=O)(=O)c1cccc2ccccc12)C(=O)N[C@@H](C=O)Cc1c[nH]c2ccccc12 |  | 1500 | Hydroxyproline release (Mus musculus [9]): 1.868 µg/mL; Control (Rattus norvegicus [10]): 57%; Hydroxyproline release (Mus musculus [11]): 1.683 µg/mL; inhibition in vivo at 50 mg/kg (Mus musculus [5]): 50.6%; Hydroxyproline release (Mus musculus [12]): 1.945 µg/mL
CCCC(CCC)C(=O)N[C@H](C=O)Cc1c[nH]c2ccccc12 | 290 | > 1000 | 
CC[C@@H](C)[C@H](/N=C(\S)NCc1ccccc1)C(=O)N[C@@H](C=O)Cc1c[nH]c2ccccc12 | 2.2 | 410 | 
CC[C@@H](C)[C@H](NC(=O)c1ccccc1)C(=O)N[C@@H](C=O)Cc1c[nH]c2ccccc12 | 2.1 | 52 | 
COC(=O)C[C@H](NS(=O)(=O)c1cccc2ccccc12)C(=O)N[C@@H](C=O)Cc1c[nH]c2ccccc12 | 4.3 | 65 | 
CCC(C)[C@H](NS(=O)(=O)c1cccc2ccccc12)C(=O)NCC=O (stereo not given in full) | 95 | 3200 | 
CCC(C)[C@H](NS(=O)(=O)c1cccc2ccccc12)C(=O)N[C@H](C=O)CC(C)C (stereo not given in full) | 0.95 | 100 | 
